The source of these data is ChEMBL document CHEMBL1122443, “Synthesis and antitumor evaluation of selected 5,6-disubstituted 1(2)H-indazole-4,7-diones” (1983).

The subject of experiment [1] is Mus musculus. As to the kind of experiment: Antitumor activity in CF1 mice bearing Ehrlich ascites carcinoma measured as percentage inhibition at 50 mg/kg. Format: functional. Summed up:
(§1)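 Ehrlich ascites model in male CF1 mice (22–25 g): 2 × 10⁶ cells ip on day 0, ip dosing days 1–8, kill on day 9. Percent inhibition = 100 − [(treated volume × treated ascrit)/(control volume × control ascrit)]. Greater than 80% was taken as significant. Vehicle was 0.05% Tween 80, alone or with 5% absolute EtOH. 6-Mercaptopurine was the positive control.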

Experiment [2] relates to Mus musculus. The experiment is described as follows: Antitumor activity in 18 CF1 mice bearing Ehrlich ascites carcinoma measured as survivors on day 9 at 50 mg/kg; 16/18. Type of experiment: functional.
The test system of experiment [3] is Mus musculus. The experiment is described as follows: Antitumor activity in CF1 mice bearing Ehrlich ascites carcinoma measured as ascites volume at 50 mg/kg. Type of experiment: functional. Summed up:
(§2)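 Male CF1 mice (22–25 g) received 2 × 10⁶ Ehrlich carcinoma cells ip on day 0. Dosing was ip daily on days 1–8, with sacrifice on day 9. Ascites fluid volume per mouse and ascrit (packed cell volume) were measured for each group. Vehicle was 0.05% Tween 80, or 5% absolute EtOH in 0.05% Tween 80, used for both compound and control. 6-Mercaptopurine was the positive control.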

Experiment [4] relates to Mus musculus. As to the kind of experiment: Antitumor activity in CF1 mice bearing Ehrlich ascites carcinoma measured as percent ascrit packed cell volume at 50 mg/kg. Type of experiment: functional. The essentials: as §2
Experiment [5] deals with Mus musculus. As to the kind of experiment: Average days survived for treated / average days survived for control at 25 (mg/kg); 17.6/9.5. Format: functional.
For experiment [6], the system named is Mus musculus. As to the kind of experiment: Anti tumor activity in mice bearing lymphocytic leukemia P-388 at 25 mg/kg. Format: functional. The essentials:
(§3)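 Male BDF1 mice (20–23 g) were inoculated ip with 1 × 10⁶ P-388 leukemia cells on day 0. Compound was given ip once daily on days 1–14 in 0.05% Tween 80 vehicle, with a vehicle control group and 5-fluorouracil as positive control. Activity was scored as % T/C, average days survived treated/control, with >125% taken as significant.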

In experiment [7] the test system is Mus musculus. The experiment is described as follows: Antitumor activity in CF1 mice bearing Ehrlich ascites carcinoma measured as percentage inhibition at 5 mg/kg. Type of experiment: functional. The essentials: as §1
In experiment [8] the test system is Mus musculus. As to the kind of experiment: Antitumor activity in CF1 mice bearing Ehrlich ascites carcinoma measured as ascites volume at 0.5 mg/kg. Type of experiment: functional. Summed up:
(§4)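 Ehrlich ascites cells (2 × 10⁶) were implanted ip in male CF1 mice (22–25 g) on day 0. Dosing was ip on days 1–8 in 0.05% Tween 80 or 5% EtOH/0.05% Tween 80, with vehicle controls. Mice were killed on day 9, and ascites fluid volume per mouse was measured.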

The test system of experiment [9] is Mus musculus. As to the kind of experiment: Antitumor activity in CF1 mice bearing Ehrlich ascites carcinoma measured as percentage inhibition at 0.5 mg/kg; IA= inactive. Format: functional, organism-based. On the set-up: dose 0.5 mg/kg. Summed up:
(§5)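 In the Ehrlich ascites model, male CF1 mice (22–25 g) received 2 × 10⁶ cells ip on day 0 and compound ip on days 1–8, with a vehicle of 0.05% Tween 80 ± 5% EtOH. Ascites volume and ascrit were taken on day 9. % inhibition = 100 − [(vol × ascrit, treated)/(vol × ascrit, control)], with >80% taken as significant.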

In experiment [10] the test system is Mus musculus. The experiment is described as follows: Antitumor activity in CF1 mice bearing Ehrlich ascites carcinoma measured as percentage inhibition at 1 mg/kg. Type of experiment: functional. The essentials:
as §5

Experiment [11] relates to Mus musculus. The experiment is described as follows: Antitumor activity in CF1 mice bearing Ehrlich ascites carcinoma measured as survivors on day 9 at 1 mg/kg; 6/6. Format: functional.
The subject of experiment [12] is Mus musculus. The experiment is described as follows: Antitumor activity in CF1 mice bearing Ehrlich ascites carcinoma measured as ascites volume at 1 mg/kg. Format: functional. Summed up: as §4
The subject of experiment [13] is Mus musculus. The experiment is described as follows: Antitumor activity in CF1 mice bearing Ehrlich ascites carcinoma measured as ascites volume at 5 mg/kg. Type of experiment: functional. The essentials: as §2
Experiment [14] relates to Mus musculus. As to the kind of experiment: Average days survived for treated / average days survived for control at 0.5 (mg/kg); 10.5/9.2. Format: functional.
Experiment [15] concerns Mus musculus. The experiment is described as follows: Average days survived for treated / average days survived for control at 1 (mg/kg); 13.3/9.2. Type of experiment: functional.
In experiment [16] the test system is Mus musculus. The experiment is described as follows: Average days survived for treated / average days survived for control at 2 (mg/kg); 12.6/9.2. Type of experiment: functional.
In experiment [17] the test system is Mus musculus. As to the kind of experiment: Average days survived for treated / average days survived for control at 3 (mg/kg); 10.2/9.2. Type of experiment: functional.
Experiment [18] has as its system Mus musculus. As to the kind of experiment: Average days survived for treated / average days survived for control at 5 (mg/kg); 11/9.2. Format: functional.
Experiment [19] deals with Mus musculus. As to the kind of experiment: Antitumor activity in CF1 mice bearing Ehrlich ascites carcinoma measured as survivors on day 9 at 5 mg/kg; 6/6. Format: functional.
Experiment [20] concerns Mus musculus. The experiment is described as follows: Antitumor activity in CF1 mice bearing Ehrlich ascites carcinoma measured as percent ascrit packed cell volume at 1 mg/kg. Format: functional. Summed up: (§6)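 CF1 male mice (22–25 g) were inoculated ip with 2 × 10⁶ Ehrlich cells on day 0 and treated ip on days 1–8 in 0.05% Tween 80 or 5% EtOH/0.05% Tween 80 vehicle. On day 9 the mice were sacrificed, and the ascrit (packed cell volume) of the ascites fluid was determined.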

For experiment [21], the system named is Mus musculus. As to the kind of experiment: Antitumor activity in CF1 mice bearing Ehrlich ascites carcinoma measured as percent ascrit packed cell volume at 5 mg/kg. Format: functional. Summed up:
as §2

Experiment [22] deals with Mus musculus. As to the kind of experiment: Antitumor activity in CF1 mice bearing Ehrlich ascites carcinoma measured as percent ascrit packed cell volume at 0.5 mg/kg. Format: functional. Summed up:
as §6

In experiment [23] the test system is Mus musculus. The experiment is described as follows: Anti tumor activity in mice bearing lymphocytic leukemia P-388 at 0.5 mg/kg. Type of experiment: functional. Summed up: as §3
In experiment [24] the test system is Mus musculus. As to the kind of experiment: Anti tumor activity in mice bearing lymphocytic leukemia P-388 at 1 mg/kg. Format: functional. The essentials:
as §3

Experiment [25] has as its system Mus musculus. The experiment is described as follows: Anti tumor activity in mice bearing lymphocytic leukemia P-388 at 2 mg/kg. Type of experiment: functional. The essentials: as §3
Experiment [26] relates to Mus musculus. As to the kind of experiment: Anti tumor activity in mice bearing lymphocytic leukemia P-388 at 3 mg/kg. Type of experiment: functional. Summed up: as §3
The subject of experiment [27] is Mus musculus. The experiment is described as follows: Anti tumor activity in mice bearing lymphocytic leukemia P-388 at 5 mg/kg. Format: functional. Summed up: as §3
The test system of experiment [28] is Mus musculus. As to the kind of experiment: Anti tumor activity in mice bearing lymphocytic leukemia P-388 at 10 mg/kg; Toxic. Type of experiment: functional, organism-based. On the set-up: dose 10 mg/kg. Summed up: as §3
Experiment [29] relates to Mus musculus. The experiment is described as follows: Antitumor activity in CF1 mice bearing Ehrlich ascites carcinoma measured as survivors on day 9 at 0.5 mg/kg; 5/6. Format: functional.
Experiment [30] concerns Mus musculus. As to the kind of experiment: Antitumor activity in CF1 mice bearing Ehrlich ascites carcinoma measured as percentage inhibition at 3 mg/kg; IA=inactive. Format: functional, organism-based. The arrangement: dose 3 mg/kg. The essentials: as §5
Experiment [31] has as its system Mus musculus. The experiment is described as follows: Antitumor activity in CF1 mice bearing Ehrlich ascites carcinoma measured as percentage inhibition at 8 mg/kg. Format: functional. The essentials:
as §1

The test system of experiment [32] is Mus musculus. As to the kind of experiment: Antitumor activity in CF1 mice bearing Ehrlich ascites carcinoma measured as survivors on day 9 at 3 mg/kg; 6/6. Format: functional.
The subject of experiment [33] is Mus musculus. The experiment is described as follows: Antitumor activity in CF1 mice bearing Ehrlich ascites carcinoma measured as ascites volume at 3 mg/kg. Type of experiment: functional. The essentials:
as §2

The test system of experiment [34] is Mus musculus. The experiment is described as follows: Antitumor activity in CF1 mice bearing Ehrlich ascites carcinoma measured as ascites volume at 8 mg/kg. Type of experiment: functional. The essentials:
as §2

Experiment [35] concerns Mus musculus. The experiment is described as follows: Average days survived for treated / average days survived for control at 1 (mg/kg); 10/9.2. Type of experiment: functional.
In experiment [36] the test system is Mus musculus. The experiment is described as follows: Antitumor activity in CF1 mice bearing Ehrlich ascites carcinoma measured as survivors on day 9 at 5 mg/kg; 5/5. Format: functional.
The subject of experiment [37] is Mus musculus. The experiment is described as follows: Antitumor activity in CF1 mice bearing Ehrlich ascites carcinoma measured as survivors on day 9 at 8 mg/kg; 5/6. Format: functional.
Experiment [38] deals with Mus musculus. As to the kind of experiment: Antitumor activity in CF1 mice bearing Ehrlich ascites carcinoma measured as percent ascrit packed cell volume at 3 mg/kg. Format: functional. The essentials: as §6
In experiment [39] the test system is Mus musculus. As to the kind of experiment: Antitumor activity in CF1 mice bearing Ehrlich ascites carcinoma measured as percent ascrit packed cell volume at 8 mg/kg. Format: functional. The essentials: as §2

Activity calls are given as the source filed them. The calls are words filed in the database; no cut-off is given here.

Take `Sc1ncnc2nc[nH]c12` [MERCAPTOPURINE ANHYDROUS]: in [1], the inhibition in vivo (commonly the drop in the measured response relative to a control, in per cent) at 50 mg/kg was 96.3%. In addition, in experiment [2], the Survivors is 16. The ascites volume in experiment [3] is recorded as 0.2 ml mouse-1. This compound had a packed cell volume in experiment [4] of 10.5%.
For `O=c1[nH]cc(F)c(=O)[nH]1` [FLUOROURACIL], in experiment [5], the “Average survival (days)” value stood at 17.6. In addition, the T/C – broadly, the ratio of treated to control – in experiment [6] is listed as 186%.
As to `O=C1C(N2CC2)=C(Cl)C(=O)c2n[nH]cc21`, testing at 5 mg/kg in experiment [7] gave an inhibition in vivo of 92.5%. The ascites volume was 0.38 ml mouse-1 in [8], 0.32 ml mouse-1 in [12] and 0.15 ml mouse-1 in experiment [13]. Besides, the inhibition result in experiment [9] was “inactive”. The compound further returned an inhibition in vivo at 1 mg/kg in experiment [10] of 95%. The results for the Survivors in [11], in experiment [19] and in experiment [29] were 6, 6 and 5, respectively. For the same compound, the “Average survival (days)” value in experiment [14] came out at 10.5; in experiment [15], 13.3; in experiment [16], 12.6; in experiment [17], 10.2; in [18], 11. Moreover, the packed cell volume stood at 5.8% in experiment [20], 49.4% in [21] and 44% in [22]. The T/C in [23] was 114%; in [24] it was 145%; in experiment [25] it was 137%; in experiment [26] it was 111%; in experiment [27], 120%; in experiment [28], “Toxic”.
For `CC(=O)NC1=C(N2CC2)C(=O)c2c(cnn2C)C1=O`, the inhibition result in experiment [30] is “inactive”. In [7], this compound yielded an inhibition in vivo at 5 mg/kg of 78.3%. Also, the inhibition in vivo at 8 mg/kg in experiment [31] was determined as 25.8%. In addition, the Survivors amounted to 6 in experiment [32], 5 in experiment [36] and 5 in [37]. For the same compound, the ascites volume in experiment [33] came out at 3.2 ml mouse-1; in experiment [13] it was 0.9 ml mouse-1; in [34], 1.2 ml mouse-1. For the same compound, the “Average survival (days)” value in [35] was 10. The packed cell volume was found to be 41.4% in [38], 37.4% in experiment [21] and 38.6% in experiment [39]. The same compound had a T/C in experiment [24] of 109%.
